Source: ChEMBL document CHEMBL5058577, “EUbOPEN Chemogenomics Library 2 (Multiplex)” (2022)

System: U2OS
Test: Multiplex assay against U2OS
Assay type: toxicity, cell-based
Conditions: human
Procedure, shortened: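 Live cells were stained at seeding with Hoechst33342, BioTracker Green Microtubule Cytoskeleton Dye, MitoTracker Red and Annexin V Alexa Fluor 680. Following compound addition, they were imaged on a CQ1 microscope at 37°C and 5% CO2 and gated by CellPathfinder machine learning into Hoechst high-intensity objects or normal cells, with normal cells split into healthy, pyknosed or fragmented nuclei and pyknosed cells into mitotic or apoptotic. Tubulin, mitochondrial-mass and membrane-permeability phenotypes are per cents of healthy-nucleus cells.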

[1] = 12 h, 1 µM, compound concentration 1 uM, replicate 1
[2] = 12 h, 1 µM, compound concentration 1 uM, replicate 2
[3] = 12 h, 10 µM, compound concentration 10 uM, replicate 1
[4] = 12 h, 10 µM, compound concentration 10 uM, replicate 2
[5] = 24 h, 1 µM, compound concentration 1 uM, replicate 1
[6] = 24 h, 1 µM, compound concentration 1 uM, replicate 2
[7] = 24 h, 10 µM, compound concentration 10 uM, replicate 1
[8] = 24 h, 10 µM, compound concentration 10 uM, replicate 2
[9] = 48 h, 1 µM, compound concentration 1 uM, replicate 1
[10] = 48 h, 1 µM, compound concentration 1 uM, replicate 2
[11] = 48 h, 10 µM, compound concentration 10 uM, replicate 1
[12] = 48 h, 10 µM, compound concentration 10 uM, replicate 2

CSc1ccccc1N1CCN(CCCCCC(=O)NC2CCCc3ccccc32)CC1.Cl (stereo unspecified)
Population Apoptotic (%) [1]: 62%
Population Fragmented Nuclei (%) [1]: 22%
Population Healthy Nuclei (%) [1]: 61%
Population Hoechst High Intensity Objects (%) [1]: 9%
Population Membrane Permeable-Phenotype (%) [1]: 73%
Population Mitochondria Different-Phenotype (%) [1]: 71%
Population Mitotic Cells (%) [1]: 37%
Population Normal (%) [1]: 90%
Population Pyknosed Nuclei (%) [1]: 15%
Population Tubulin-Different-Phenotype (%) [1]: 88%
Total Cell Count [1]: 222
Population Apoptotic (%) [2]: 36%
Population Fragmented Nuclei (%) [2]: 24%
Population Healthy Nuclei (%) [2]: 63%
Population Hoechst High Intensity Objects (%) [2]: 3%
Population Membrane Permeable-Phenotype (%) [2]: 51%
Population Mitochondria Different-Phenotype (%) [2]: 85%
Population Mitotic Cells (%) [2]: 63%
Population Normal (%) [2]: 96%
Population Pyknosed Nuclei (%) [2]: 11%
Population Tubulin-Different-Phenotype (%) [2]: 72%
Total Cell Count [2]: 101
Population Apoptotic (%) [3]: 70%
Population Fragmented Nuclei (%) [3]: 41%
Population Healthy Nuclei (%) [3]: 39%
Population Hoechst High Intensity Objects (%) [3]: 8%
Population Membrane Permeable-Phenotype (%) [3]: 67%
Population Mitochondria Different-Phenotype (%) [3]: 90%
Population Mitotic Cells (%) [3]: 29%
Population Normal (%) [3]: 91%
Population Pyknosed Nuclei (%) [3]: 18%
Population Tubulin-Different-Phenotype (%) [3]: 96%
Total Cell Count [3]: 221
Population Apoptotic (%) [4]: 84%
Population Fragmented Nuclei (%) [4]: 23%
Population Healthy Nuclei (%) [4]: 55%
Population Hoechst High Intensity Objects (%) [4]: 4%
Population Membrane Permeable-Phenotype (%) [4]: 60%
Population Mitochondria Different-Phenotype (%) [4]: 92%
Population Mitotic Cells (%) [4]: 16%
Population Normal (%) [4]: 95%
Population Pyknosed Nuclei (%) [4]: 21%
Population Tubulin-Different-Phenotype (%) [4]: 98%
Total Cell Count [4]: 125
Population Apoptotic (%) [5]: 54%
Population Fragmented Nuclei (%) [5]: 22%
Population Healthy Nuclei (%) [5]: 60%
Population Hoechst High Intensity Objects (%) [5]: 6%
Population Membrane Permeable-Phenotype (%) [5]: 63%
Population Mitochondria Different-Phenotype (%) [5]: 63%
Population Mitotic Cells (%) [5]: 45%
Population Normal (%) [5]: 94%
Population Pyknosed Nuclei (%) [5]: 17%
Population Tubulin-Different-Phenotype (%) [5]: 75%
Total Cell Count [5]: 250
Population Apoptotic (%) [6]: 58%
Population Fragmented Nuclei (%) [6]: 25%
Population Healthy Nuclei (%) [6]: 58%
Population Hoechst High Intensity Objects (%) [6]: 2%
Population Membrane Permeable-Phenotype (%) [6]: 46%
Population Mitochondria Different-Phenotype (%) [6]: 74%
Population Mitotic Cells (%) [6]: 41%
Population Normal (%) [6]: 97%
Population Pyknosed Nuclei (%) [6]: 15%
Population Tubulin-Different-Phenotype (%) [6]: 63%
Total Cell Count [6]: 111
Population Apoptotic (%) [7]: 89%
Population Fragmented Nuclei (%) [7]: 44%
Population Healthy Nuclei (%) [7]: 28%
Population Hoechst High Intensity Objects (%) [7]: 6%
Population Membrane Permeable-Phenotype (%) [7]: 79%
Population Mitochondria Different-Phenotype (%) [7]: 81%
Population Mitotic Cells (%) [7]: 10%
Population Normal (%) [7]: 93%
Population Pyknosed Nuclei (%) [7]: 26%
Population Tubulin-Different-Phenotype (%) [7]: 91%
Total Cell Count [7]: 219
Population Apoptotic (%) [8]: 94%
Population Fragmented Nuclei (%) [8]: 19%
Population Healthy Nuclei (%) [8]: 44%
Population Hoechst High Intensity Objects (%) [8]: 10%
Population Membrane Permeable-Phenotype (%) [8]: 90%
Population Mitochondria Different-Phenotype (%) [8]: 56%
Population Mitotic Cells (%) [8]: 5%
Population Normal (%) [8]: 89%
Population Pyknosed Nuclei (%) [8]: 37%
Population Tubulin-Different-Phenotype (%) [8]: 97%
Total Cell Count [8]: 112
Population Apoptotic (%) [9]: 64%
Population Fragmented Nuclei (%) [9]: 25%
Population Healthy Nuclei (%) [9]: 53%
Population Hoechst High Intensity Objects (%) [9]: 8%
Population Membrane Permeable-Phenotype (%) [9]: 42%
Population Mitochondria Different-Phenotype (%) [9]: 56%
Population Mitotic Cells (%) [9]: 35%
Population Normal (%) [9]: 91%
Population Pyknosed Nuclei (%) [9]: 21%
Population Tubulin-Different-Phenotype (%) [9]: 50%
Total Cell Count [9]: 272
Population Apoptotic (%) [10]: 95%
Population Fragmented Nuclei (%) [10]: 28%
Population Healthy Nuclei (%) [10]: 52%
Population Hoechst High Intensity Objects (%) [10]: 5%
Population Membrane Permeable-Phenotype (%) [10]: 41%
Population Mitochondria Different-Phenotype (%) [10]: 63%
Population Mitotic Cells (%) [10]: 4%
Population Normal (%) [10]: 94%
Population Pyknosed Nuclei (%) [10]: 18%
Population Tubulin-Different-Phenotype (%) [10]: 44%
Total Cell Count [10]: 137
Population Apoptotic (%) [11]: 98%
Population Fragmented Nuclei (%) [11]: 43%
Population Healthy Nuclei (%) [11]: 18%
Population Hoechst High Intensity Objects (%) [11]: 15%
Population Membrane Permeable-Phenotype (%) [11]: 77%
Population Mitochondria Different-Phenotype (%) [11]: 33%
Population Mitotic Cells (%) [11]: 1%
Population Normal (%) [11]: 84%
Population Pyknosed Nuclei (%) [11]: 38%
Population Tubulin-Different-Phenotype (%) [11]: 75%
Total Cell Count [11]: 232
Population Apoptotic (%) [12]: 100%
Population Fragmented Nuclei (%) [12]: 25%
Population Healthy Nuclei (%) [12]: 20%
Population Hoechst High Intensity Objects (%) [12]: 11%
Population Membrane Permeable-Phenotype (%) [12]: 85%
Population Mitochondria Different-Phenotype (%) [12]: 45%
Population Mitotic Cells (%) [12]: 0%
Population Normal (%) [12]: 88%
Population Pyknosed Nuclei (%) [12]: 54%
Population Tubulin-Different-Phenotype (%) [12]: 95%
Total Cell Count [12]: 109

CCNC1(C(N)=O)CCN(c2ncnc3c2nc(-c2ccccc2Cl)n3-c2ccc(Cl)cc2)CC1 [OTENABANT]
Population Apoptotic (%) [1]: 77%
Population Fragmented Nuclei (%) [1]: 30%
Population Healthy Nuclei (%) [1]: 60%
Population Hoechst High Intensity Objects (%) [1]: 3%
Population Membrane Permeable-Phenotype (%) [1]: 13%
Population Mitochondria Different-Phenotype (%) [1]: 7%
Population Mitotic Cells (%) [1]: 22%
Population Normal (%) [1]: 96%
Population Pyknosed Nuclei (%) [1]: 9%
Population Tubulin-Different-Phenotype (%) [1]: 4%
Total Cell Count [1]: 254
Population Apoptotic (%) [2]: 85%
Population Fragmented Nuclei (%) [2]: 17%
Population Healthy Nuclei (%) [2]: 74%
Population Hoechst High Intensity Objects (%) [2]: 2%
Population Membrane Permeable-Phenotype (%) [2]: 11%
Population Mitochondria Different-Phenotype (%) [2]: 22%
Population Mitotic Cells (%) [2]: 14%
Population Normal (%) [2]: 97%
Population Pyknosed Nuclei (%) [2]: 7%
Population Tubulin-Different-Phenotype (%) [2]: 10%
Total Cell Count [2]: 93
Population Apoptotic (%) [3]: 58%
Population Fragmented Nuclei (%) [3]: 31%
Population Healthy Nuclei (%) [3]: 48%
Population Hoechst High Intensity Objects (%) [3]: 6%
Population Membrane Permeable-Phenotype (%) [3]: 81%
Population Mitochondria Different-Phenotype (%) [3]: 63%
Population Mitotic Cells (%) [3]: 41%
Population Normal (%) [3]: 93%
Population Pyknosed Nuclei (%) [3]: 19%
Population Tubulin-Different-Phenotype (%) [3]: 89%
Total Cell Count [3]: 211
Population Apoptotic (%) [4]: 70%
Population Fragmented Nuclei (%) [4]: 21%
Population Healthy Nuclei (%) [4]: 60%
Population Hoechst High Intensity Objects (%) [4]: 0%
Population Membrane Permeable-Phenotype (%) [4]: 65%
Population Mitochondria Different-Phenotype (%) [4]: 73%
Population Mitotic Cells (%) [4]: 30%
Population Normal (%) [4]: 99%
Population Pyknosed Nuclei (%) [4]: 18%
Population Tubulin-Different-Phenotype (%) [4]: 76%
Total Cell Count [4]: 112
Population Apoptotic (%) [5]: 79%
Population Fragmented Nuclei (%) [5]: 26%
Population Healthy Nuclei (%) [5]: 61%
Population Hoechst High Intensity Objects (%) [5]: 3%
Population Membrane Permeable-Phenotype (%) [5]: 11%
Population Mitochondria Different-Phenotype (%) [5]: 5%
Population Mitotic Cells (%) [5]: 20%
Population Normal (%) [5]: 96%
Population Pyknosed Nuclei (%) [5]: 11%
Population Tubulin-Different-Phenotype (%) [5]: 7%
Total Cell Count [5]: 308
Population Apoptotic (%) [6]: 80%
Population Fragmented Nuclei (%) [6]: 24%
Population Healthy Nuclei (%) [6]: 62%
Population Hoechst High Intensity Objects (%) [6]: 4%
Population Membrane Permeable-Phenotype (%) [6]: 15%
Population Mitochondria Different-Phenotype (%) [6]: 15%
Population Normal (%) [6]: 95%
Population Pyknosed Nuclei (%) [6]: 13%
Population Tubulin-Different-Phenotype (%) [6]: 5%
Total Cell Count [6]: 120
Population Apoptotic (%) [7]: 69%
Population Fragmented Nuclei (%) [7]: 29%
Population Healthy Nuclei (%) [7]: 49%
Population Hoechst High Intensity Objects (%) [7]: 3%
Population Membrane Permeable-Phenotype (%) [7]: 55%
Population Mitochondria Different-Phenotype (%) [7]: 75%
Population Mitotic Cells (%) [7]: 30%
Population Normal (%) [7]: 96%
Population Pyknosed Nuclei (%) [7]: 20%
Population Tubulin-Different-Phenotype (%) [7]: 78%
Total Cell Count [7]: 218
Population Apoptotic (%) [8]: 80%
Population Fragmented Nuclei (%) [8]: 28%
Population Healthy Nuclei (%) [8]: 53%
Population Membrane Permeable-Phenotype (%) [8]: 47%
Population Mitochondria Different-Phenotype (%) [8]: 72%
Population Mitotic Cells (%) [8]: 20%
Population Pyknosed Nuclei (%) [8]: 18%
Population Tubulin-Different-Phenotype (%) [8]: 62%
Total Cell Count [8]: 137
Population Apoptotic (%) [9]: 86%
Population Fragmented Nuclei (%) [9]: 24%
Population Healthy Nuclei (%) [9]: 64%
Population Hoechst High Intensity Objects (%) [9]: 1%
Population Membrane Permeable-Phenotype (%) [9]: 7%
Population Mitochondria Different-Phenotype (%) [9]: 4%
Population Mitotic Cells (%) [9]: 13%
Population Normal (%) [9]: 98%
Population Pyknosed Nuclei (%) [9]: 10%
Population Tubulin-Different-Phenotype (%) [9]: 3%
Total Cell Count [9]: 416
Population Apoptotic (%) [10]: 52%
Population Fragmented Nuclei (%) [10]: 16%
Population Healthy Nuclei (%) [10]: 69%
Population Hoechst High Intensity Objects (%) [10]: 4%
Population Membrane Permeable-Phenotype (%) [10]: 13%
Population Mitochondria Different-Phenotype (%) [10]: 10%
Population Mitotic Cells (%) [10]: 47%
Population Normal (%) [10]: 95%
Population Pyknosed Nuclei (%) [10]: 14%
Population Tubulin-Different-Phenotype (%) [10]: 9%
Total Cell Count [10]: 137
Population Apoptotic (%) [11]: 86%
Population Fragmented Nuclei (%) [11]: 32%
Population Healthy Nuclei (%) [11]: 43%
Population Hoechst High Intensity Objects (%) [11]: 7%
Population Membrane Permeable-Phenotype (%) [11]: 49%
Population Mitochondria Different-Phenotype (%) [11]: 55%
Population Mitotic Cells (%) [11]: 13%
Population Normal (%) [11]: 92%
Population Pyknosed Nuclei (%) [11]: 23%
Population Tubulin-Different-Phenotype (%) [11]: 51%
Total Cell Count [11]: 269
Population Apoptotic (%) [12]: 80%
Population Fragmented Nuclei (%) [12]: 29%
Population Healthy Nuclei (%) [12]: 45%
Population Hoechst High Intensity Objects (%) [12]: 10%
Population Membrane Permeable-Phenotype (%) [12]: 43%
Population Mitochondria Different-Phenotype (%) [12]: 66%
Population Mitotic Cells (%) [12]: 20%
Population Normal (%) [12]: 89%
Population Pyknosed Nuclei (%) [12]: 24%
Population Tubulin-Different-Phenotype (%) [12]: 49%
Total Cell Count [12]: 138
